Values after ≈ are worked out from the molar mass of the structure shown. Active and inactive are the calls of the source. The calls are words filed in the database; no cut-off is given here.
Legend:
Influenza A virus [1] = experiment: Inhibition of Influenza A virus A/PR/8/34 infected in MDCK cells after 48 hrs by plaque reduction assay; type: functional, organism-based; details: A/PR/8/34, MDCK
Outline: (§1)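 Confluent MDCK monolayers in 12-well plates were infected with about 40 PFU/well in DMEM with 1 µg/ml TPCK-trypsin and 0.14% BSA, with compound or DMSO, for 1 h at 37 °C. Overlay was serum-free medium with trypsin, BSA, 1.2% Avicel and compound. After 48 h, cells were fixed with 4% formaldehyde, stained with 0.1% toluidine blue and plaques counted, with DMSO set as 100%. EC50 is mean ± SD, ≥3 experiments in duplicate.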

[2] = Cytotoxicity against MDCK cells after 48 hrs by MTT assay; type: cell-based, Canis lupus familiaris; details: dog
Outline: (§2)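 MTT assay. HEK 293T or MDCK cells (2×10^4 per well) were cultured at 37 °C in DMEM with serially diluted compounds (250 to 1.9 μM), for 24 h (293T) or 48 h (MDCK). MTT (5 mg/ml stock) was then added for 4 h, cells were lysed and incubated 3 h more, and absorbance was read at 620 nm. CC50 is the concentration cutting viability 50%, mean ± SD of ≥3 independent experiments in duplicate.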

Influenza A virus [3] = experiment: Inhibition of Influenza A virus A/[…]/67/05(H3N2) infected in MDCK cells after 48 hrs by plaque reduction assay; type: functional, organism-based; outline: as §1
Influenza B virus [4] = experiment: Inhibition of Influenza B virus (B/Lee/40) infected in MDCK cells after 48 hrs by plaque reduction assay; type: functional, organism-based; details: B/Lee/1940, MDCK; outline: as §1
[5] = Metabolic stability in human liver microsomes assessed as compound remaining after 30 mins by HPLC-MS/MS analysis; type: ADME; details: read-out: Stability
[6] = Inhibition of Influenza A virus (A/Solomon Islands/3/2006(H1N1)) infected in MDCK cells after 48 hrs by plaque reduction assay; type: functional, cell-based; outline: as §1
Influenza B virus [7] = experiment: Inhibition of Influenza B virus (B/Malaysia/2506/2004) infected in MDCK cells after 48 hrs by plaque reduction assay; type: functional, cell-based; details: B/Malaysia/2506/2004, MDCK; outline: as §1
[8] = Inhibition of Influenza A virus (A/Parma/24/2009(H1N1)) infected in MDCK cells after 48 hrs by plaque reduction assay; type: functional, cell-based; outline: as §1
[9] = Inhibition of Influenza A virus RdRP infected in human HEK293T cells after 24 hrs by dual luciferase reporter gene assay; type: cell-based; details: HEK-293T
Outline: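 HEK 293T cells (10^5 per well) were transfected 24 h after seeding with PB1, PB2, PA and NP plasmids (100 ng each), a pol I firefly luciferase reporter (50 ng) and pRL-SV40 Renilla (50 ng), with compound or DMSO. Medium was replaced with compound-containing DMEM at 4 h. Dual luciferase was read at 24 h post-transfection, with DMSO set as 100%. EC50 is mean ± SD, ≥3 experiments in duplicate.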

[10] = Cytotoxicity against human HEK293T cells after 24 hrs by MTT assay; type: cell-based, HEK-293T; outline: as §2
Human betaherpesvirus 5 = experiment: Inhibition of HCMV UL54 expressed in baculovirus interaction with UL44 expressed in baculovirus after 1 hr by ELISA
Outline: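 Plates coated with […] purified baculovirus-expressed HCMV UL54, then blocked with 2% BSA/PBS for 1 h. Purified UL44 ([…]) carrying a C-terminal EEF tag was added with compound or DMSO (1% final) for 1 h at 37 °C. Detection used MAb YL1/2 (1 h, 37 °C), then HRP anti-rat antibody and TMB, read at 450 nm. Compounds were tested up to 200 μM.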

Influenza A virus [11] = experiment: Inhibition of Influenza A virus A/Padova/30/11(H1N1) infected in MDCK cells after 48 hrs by plaque reduction assay; type: functional, organism-based; outline: as §1
[12] = Inhibition of Influenza A virus GST-tagged PB1 (1 to 25) expressed in Escherichia coli binding to Influenza A virus 6His-tagged PA (239 to 716) expressed in Escherichia coli BL21(DE3) by ELISA
Outline: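 Plates coated with 400 ng purified E. coli-expressed 6His-PA(239-716) for 3 h at 37 °C, then blocked with 2% BSA/PBS for 1 h at 37 °C. GST-PB1(1-25) (200 ng; GST alone as control) was added with compound at 10, 50, 100 or 200 μM and incubated overnight at room temperature. Detection used HRP anti-GST mAb (1:3000) and TMB at 450 nm, with DMSO set as 100%. IC50 is mean ± SD, ≥3 experiments in duplicate.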

[13] = Permeability of the compound by PAMPA; type: physicochemical
[14] = Solubility of the compound in D2O at 25 degC after 24 hrs by NMR analysis; type: physicochemical
Liver microsome = experiment: Metabolic stability in human liver microsomes after 30 mins by HPLC-MS/MS analysis; type: ADME; details: 0.5 h

SMILES	EC50 (Influenza A virus [1])	CC50 at 48 h [2]	EC50 (Influenza A virus [3])	EC50 (Influenza B virus [4])	remaining at 0.5 h [5]	EC50 [6]	EC50 (Influenza B virus [7])	EC50 [8]	EC50 [9]	IC50 [9]	CC50 at 24 h [10]	inhibition (Human betaherpesvirus 5)	EC50 (Influenza A virus [11])	IC50 [12]	inhibition activity call (active/not active) (Human betaherpesvirus 5)	permeability [13]	solubility at 24 h [14]	Stability (Liver microsome)
NC(=O)c1c(NC(=O)c2cnn3c(C(F)F)cc(-c4ccccc4)nc23)sc2c1CCC2	75.5 µM	> 250 µM	> 100 µM	> 100 µM	37%	> 100 µM	> 100 µM	95.5 µM	29.5 µM	31.4 µM	> 250 µM	inactive	> 100 µM					
CCC(C)NC(=O)c1ccccc1NC(=O)c1ccc(C)c(S(=O)(=O)Nc2cc(C)ccc2C)c1 (stereo unspecified)	18.7 µM	> 250 µM	15.9 µM	21.8 µM		17.5 µM	29.6 µM	25 µM	45.9 µM		> 250 µM		22.6 µM	30.5 µM	inactive			
CCC(C)NC(=O)c1ccccc1NC(=O)c1cccc(S(=O)(=O)Nc2ccc(O)cc2)c1 (stereo unspecified)	> 100 µM	> 250 µM							82.6 µM		> 250 µM			> 200 µM				
NC(=O)c1c(NC(=O)c2cccnc2)sc2c1CCCC2		45.2 µM									> 250 µM			> 200 µM				
O=C(Nc1cnn(C23CC4CC(CC(C4)C2)C3)c1)c1cnn2c1NC(c1ccccc1)CC2C(F)(F)F (stereo unspecified)		20.2 µM									30.1 µM			> 200 µM				
O=C(Nc1ccccc1Cl)c1ccc2c(c1)C1C3CCC(C3)C1C(c1ccccc1)N2 (stereo unspecified)	> 100 µM	> 250 µM							> 100 µM		> 250 µM			> 200 µM				
NC(=O)c1c(NC(=O)c2cnn3c(C(F)F)cc(-c4ccccc4)nc23)sc2c1CCCC2	66 µM	> 250 µM							94.2 µM		> 250 µM			91.2 µM				
NC(=O)c1c(NC(=O)c2cnn3c(C(F)(F)F)cc(-c4ccccc4)nc23)sc2c1CCC2	57 µM	> 250 µM							27.5 µM		> 250 µM			44.8 µM				
O=C(Nc1ccc2c(c1)CCC2)c1cnn2c(C(F)(F)F)cc(-c3cccs3)nc12		18.3 µM									12.4 µM			35.1 µM				
COC(=O)C1=C(N)N(c2cccc(Cl)c2C)C2=C(C(=O)CCC2)C1c1ccc2c(c1)OCO2 (stereo unspecified)									18.5 µM					30.4 µM				
Cc1ccc(-c2cc(C(F)(F)F)n3ncc(C(=O)Nc4sc5c(c4C(N)=O)CCCC5)c3n2)cc1	101 µM	> 250 µM							63 µM		> 250 µM			43 µM				
CCC(C)NC(=O)c1ccccc1NC(=O)c1cccc(S(=O)(=O)Nc2cc(C)ccc2C)c1 (stereo unspecified)	35.2 µM	> 250 µM	10.8 µM	15.5 µM		16.5 µM	19.8 µM	22.1 µM	25.7 µM		> 250 µM		16.7 µM	84 µM	inactive			
CCC(C)NC(=O)c1ccccc1NC(=O)c1cccc(S(=O)(=O)Nc2ccccc2)c1 (stereo unspecified)	30.5 µM	> 250 µM	23.5 µM	25.5 µM	50%	22.5 µM	26.3 µM	43 µM	17.2 µM		> 250 µM		37.6 µM	9.2 µM	inactive	permeable	1 µg/mL (≈ 2.21 µM)	
Cc1ccc(C)c(NS(=O)(=O)c2cc(C(=O)Nc3ccccc3C(=O)Nc3ccccc3)ccc2C)c1	24.7 µM	70.3 µM							> 100 µM		> 250 µM			91.9 µM				
CCC(C)NC(=O)c1ccccc1NC(=O)c1ccc(C)c(S(=O)(=O)Nc2cccc(NC(=O)c3ccccc3)c2)c1 (stereo unspecified)	> 100 µM	> 250 µM							> 100 µM		> 250 µM			> 200 µM				
NC(=O)c1ncn([C@@H]2O[C@H](CO)[C@@H](O)[C@H]2O)n1 [RIBAVIRIN]	15.6 µM	> 250 µM							24.9 µM		> 250 µM							
NC(=O)c1c(NC(=O)c2cnn3c(C(F)(F)F)cc(-c4ccccc4)nc23)sc2c1CCCC2	> 100 µM	> 250 µM							70.5 µM		> 250 µM			120 µM				
COc1ccc(-c2cc(C(F)(F)F)n3ncc(C(=O)Nc4sc5c(c4C(N)=O)CCCC5)c3n2)cc1		51.3 µM									40.4 µM			135 µM				
Cn1c(=O)cc2c3c(c(N4CCCCC4)ccc31)C(=O)c1ccccc1-2															Active			
NC(=O)c1c(NC(=O)c2nc3nc(-c4ccccc4)cc(C(F)(F)F)n3n2)sc2c1CCCC2	23.7 µM	> 250 µM	20 µM	33.5 µM		23.3 µM	25.9 µM	22.9 µM	9.2 µM		> 250 µM		20.6 µM	7.5 µM	inactive	permeable	2.4 µg/mL (≈ 4.93 µM)	Stable

— ChEMBL document CHEMBL3286353, “Optimization of small-molecule inhibitors of influenza virus polymerase: from thiophene-3-carboxamide to polyamido scaffolds” (J Med Chem, 2014)
